The nature of test [1]: imipenem potentiation in VIM-2 Acinetobacter isolate, late-stage follow-up, strain YMC07/8/B3323, clinical isolate, powder samples (AID 624096). The settings on record: VIM-2 Acinetobacter YMC07/8/B3323 growth with imipenem, OD590; measured here: max imipenem potentiation fold; stronger effect = higher value. Summed up: (§1)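 System – Acinetobacter cells in broth microdilution · Technique – OD590 turbidity · Incubation – growth of at least 18 h, aerobic, 37 °C · Medium – CAMHB · Dosing – compound two-fold series crossed with imipenem · Read-out – CLSI MIC · Probe or stimulus – imipenem, two-fold titration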

Test [2] concerns VIM-2 Acinetobacter YMC07/8/B3323 growth with imipenem, OD590. The test is described as above. Summed up: as §1

Structures are written as SMILES. Where “and” joins values, the source holds several entries; their conditions need not be identical. Identical values can stand only once. Calls of active or inactive are those of the source.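 Rule for the calls: active = compound needing at most 10 µM to cut the imipenem dose that stops bacterial growth fourfold; inactive = the rest.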 Bounds are passed on as bounds.

As for `CN1CCN(NC(=O)CN2C(=O)/C(=C/c3c(F)cccc3C(F)(F)F)SC2=S)CC1`, the fold potentiation in test [1] is 2. Besides, the MIC in test [2] was 3.12 µM.
On to `O=C(CN1C(=O)/C(=C/c2c(Cl)ccc(Cl)c2Cl)SC1=S)NCc1ccccn1`, for which the fold potentiation in test [1] was 16 and 32. In addition, the MIC in test [2] is 1.56 µM.
`CN1CCN(NC(=O)[C@H](Cc2ccccc2)N2C(=O)/C(=C/c3c(Cl)cccc3Cl)SC2=S)CC1`: the fold potentiation in test [1] was 8. The MIC in test [2] was > 25 µM (inactive).
Consider `O=C(CN1C(=O)/C(=C/c2c(Cl)cccc2Cl)SC1=S)NCc1ccncc1`, for which the fold potentiation in test [1] stood at 16. Besides, the MIC in test [2] was 6.25 µM.
Taken in the same sequence, the figures for `CC(C)N1CCN(NC(=O)CN2C(=O)/C(=C/c3c(Cl)cccc3Cl)SC2=S)CC1` were 32 and 6.25 µM.
Regarding `CN1CCN(NC(=O)CN2C(=O)/C(=C/c3c(Cl)cccc3Cl)SC2=S)CC1`, in test [1], the fold potentiation is 32. In addition, the MIC in test [2] was 3.12 µM and 6.25 µM.
On to `CN1CCN(NC(=O)CN2C(=O)/C(=C/c3c(C(F)(F)F)ccc(Cl)c3Cl)SC2=S)CC1`, for which the fold potentiation in test [1] was 32. The MIC in test [2] is 3.12 µM.
Taken in the same sequence, the figures for `CN1CCN(NC(=O)C(Cc2ccc(Cl)cc2)N2C(=O)/C(=C/c3c(Cl)ccc(Cl)c3Cl)SC2=S)CC1` (stereo unspecified) were 32 and 1.56 µM.
With `CN1CCN(NC(=O)C(Cc2ccccc2)N2C(=O)/C(=C/c3c(Cl)ccc(Cl)c3Cl)SC2=S)CC1` (stereo unspecified), the fold potentiation in test [1] was 32. In test [2], the MIC is 1.56 µM.
As to `O=C(CN1C(=O)/C(=C/c2c(Cl)cccc2Cl)SC1=S)NN1CCNCC1`, the fold potentiation in test [1] was 16. The MIC in test [2] is 3.12 µM.
Consider `C[N+]1(OS(C)(=O)=O)CCN(NC(=O)CN2C(=O)/C(=C/c3c(Cl)ccc(Cl)c3Cl)SC2=S)CC1`, for which the fold potentiation in test [1] worked out at 32. Besides, the MIC in test [2] was 0.195 µM.
On to `CN1CCN(NC(=O)CN2C(=O)/C(=C/c3ccc([N+](=O)[O-])cc3)SC2=S)CC1`, for which the MIC in test [2] is > 50 µM (inactive).
Consider `Cc1cc(C)c(/C=C2\SC(=S)N(CC(=O)O)C2=O)c(C)c1`, for which the MIC in test [2] was > 50 µM (inactive).
In the case of `Cc1cc(C)n(NC(=O)CN2C(=O)/C(=C/c3c(Cl)cccc3Cl)SC2=S)c(=O)c1`, the fold potentiation in test [1] is 32. Besides, the minimal inhibitory concentration (MIC) in test [2] was 1.56 µM.
On to `CN1CCN(NC(=O)CN2C(=O)/C(=C/c3c(Cl)ccc(C(F)(F)F)c3Cl)SC2=S)CC1`, for which the fold potentiation in test [1] was determined as 16. In addition, the MIC in test [2] is 3.12 µM.
As for `O=C(CN1C(=O)/C(=C/c2c(Cl)cccc2Cl)SC1=S)NN1CCN(Cc2ccccc2)CC1`, the MIC in test [2] is 3.12 µM.
As to `O=C(O)CN1C(=O)/C(=C/c2c(F)cccc2Br)SC1=S`, the fold potentiation in test [1] turned out to be 2. Besides, in test [2], the MIC is > 50 µM (inactive).
`Cc1ccc(S(=O)(=O)N2CCN(NC(=O)CN3C(=O)/C(=C/c4c(Cl)cccc4Cl)SC3=S)CC2)cc1`: in test [2], the MIC is > 25 µM (inactive).
For `O=C(O)CN1C(=O)/C(=C/c2c(F)c(F)c(F)c(F)c2F)SC1=S`, the fold potentiation in test [1] was 2. In test [2], the MIC was > 50 µM (inactive).
As for `CC(C)C(C(=O)NN1CCN(C)CC1)N1C(=O)/C(=C/c2c(Cl)ccc(Cl)c2Cl)SC1=S` (stereo unspecified), the fold potentiation in test [1] amounted to 32. In test [2], the MIC was 1.56 µM.
On to `Cc1cc(C)c(/C=C2\SC(=S)N(CC(=O)NN3CCN(C)CC3)C2=O)c(C)c1`, for which the fold potentiation in test [1] worked out at 4. In addition, the MIC in test [2] was > 25 µM (inactive).
On the same counts, the results for `CN1CCN(NC(=O)CN2C(=O)/C(=C/c3c(F)cccc3Cl)SC2=S)CC1` are 32 and 3.12 µM.
Regarding `O=C(O)CN1C(=O)/C(=C/c2ccc(Cl)cc2)SC1=S`, the fold potentiation in test [1] came to 2. For the same compound, in test [2], the MIC was > 50 µM (inactive).
Taken in the same sequence, the figures for `O=C(O)CN1C(=O)/C(=C/c2c(F)cccc2F)SC1=S` were 2 and > 50 µM (inactive).
With `O=C(CN1C(=O)/C(=C/c2c(Cl)cccc2Cl)SC1=S)NN1CCCCC1`, in test [1], the fold potentiation was 16. The MIC in test [2] is 3.12 µM.
On the same counts, the results for `O=C(CN1C(=O)/C(=C/c2c(Cl)ccc(Cl)c2Cl)SC1=S)NN1CCNCC1` are 32 and 0.781 µM.
Taken in the same sequence, the figures for `CN1CCN(NC(=O)CN2C(=O)/C(=C/c3c(F)cccc3F)SC2=S)CC1` were 4 and > 25 µM (inactive).
On to `CCOC(=O)/C=C1\SC(=S)N(CC(=O)O)C1=O`, for which the MIC in test [2] was > 50 µM (inactive).
Same read-out and setting: next, `CN1CCN(NC(=O)CN2C(=O)/C(=C/c3ccc(Cl)cc3)SC2=S)CC1`: > 50 µM (inactive).
Take `O=C(CN1C(=O)/C(=C/c2c(Cl)ccc(Cl)c2Cl)SC1=S)NN1CCCCC1`: in test [1], the fold potentiation is 16. Besides, the MIC in test [2] is 3.12 µM.
Taken in the same sequence, the figures for `CN1CCN(NC(=O)CN2C(=O)/C(=C/c3c(F)cccc3Br)SC2=S)CC1` were 2 and > 50 µM (inactive).
With `CN1CCN(NC(=O)CN2C(=O)/C(=C/c3c(Cl)ccc(Cl)c3Cl)SC2=S)CC1`, the fold potentiation in test [1] was 32 and 16. Moreover, the MIC in test [2] is 0.781 µM and 1.56 µM and 0.391 µM.
With `CCN(CC)OC(=O)CN1C(=O)/C(=C/c2c(Cl)cccc2Cl)SC1=S`, the fold potentiation in test [1] came out at 8. Further, the MIC in test [2] was 12.5 µM (inactive).
On to `O=C(O)CN1C(=O)/C(=C/c2cccnc2)SC1=S`, for which the MIC in test [2] is > 50 µM (inactive).
For the compound `CN1CCN(NC(=O)CN2C(=O)/C(=C/c3ccc4ccccc4n3)SC2=S)CC1`, the MIC in test [2] is > 50 µM (inactive).
The same measure, in the same setting: next, `CN1CCN(NC(=O)CN2C(=O)/C(=C/c3ccc(F)cc3)SC2=S)CC1`: > 50 µM (inactive).
For the compound `O=C(O)CN1C(=O)/C(=C/c2c(F)cccc2Cl)SC1=S`, the fold potentiation in test [1] came to 2. Also, the MIC in test [2] was > 50 µM (inactive).
For `CC(=O)N1CCN(NC(=O)CN2C(=O)/C(=C/c3c(Cl)cccc3Cl)SC2=S)CC1`, the fold potentiation in test [1] turned out to be 32. The MIC in test [2] was 6.25 µM.
On to `CCOC(=O)/C=C1\SC(=S)N(CC(=O)NN2CCN(C)CC2)C1=O`, for which the fold potentiation in test [1] stood at 2. The MIC in test [2] was > 50 µM (inactive).
Taken in the same sequence, the figures for `O=C(CN1C(=O)/C(=C/c2c(Cl)cccc2Cl)SC1=S)NN1CCN(C(=O)c2ccccc2)CC1` were 16 and 3.12 µM.
As for `O=C(CN1C(=O)/C(=C/c2c(Cl)cccc2Cl)SC1=S)Nc1cc([N+](=O)[O-])ccc1O`, the MIC in test [2] was > 50 µM (inactive).
Turning to `O=C(O)CN1C(=O)/C(=C/c2c(Cl)cccc2Cl)SC1=S`, in test [1], the fold potentiation was determined as 16. In test [2], the MIC was 12.5 µM (inactive).
Taken in the same sequence, the figures for `O=C(CN1C(=O)/C(=C/c2c(Cl)cccc2Cl)SC1=S)NN1CCN(S(=O)(=O)c2ccc(Cl)cc2)CC1` were 2 and > 50 µM (inactive).
As to `O=C(O)CN1C(=O)/C(=C/c2ccc(F)cc2)SC1=S`, in test [2], the MIC was > 50 µM (inactive).
Take `CN1CCN(C(=O)CN2C(=O)/C(=C/c3c(Cl)cccc3Cl)SC2=S)CC1`: the fold potentiation in test [1] turned out to be 16. Also, the MIC in test [2] is 6.25 µM.
As to `CC(C)(C)OC(=O)N1CCN(NC(=O)CN2C(=O)/C(=C/c3c(Cl)cccc3Cl)SC2=S)CC1`, the fold potentiation in test [1] is 16. The MIC in test [2] was 3.12 µM.
`CC(C)(C)OC(=O)N1CCN(NC(=O)CN2C(=O)/C(=C/c3c(Cl)ccc(Cl)c3Cl)SC2=S)CC1`: the fold potentiation in test [1] amounted to 16. The MIC in test [2] was 0.781 µM.
For `CN1CCN(C(=O)CN2C(=O)/C(=C/c3c(Cl)ccc(Cl)c3Cl)SC2=S)CC1`, the fold potentiation in test [1] was 16 and 32. In test [2], the MIC was 1.56 µM and 0.781 µM.
With `O=C(O)CN1C(=O)/C(=C/c2ccc3ccccc3n2)SC1=S`, in test [2], the MIC was > 50 µM (inactive).
`O=C(CN1C(=O)/C(=C/c2c(Cl)cccc2Cl)SC1=S)NCc1ccccn1`: the fold potentiation in test [1] was 16. Moreover, in test [2], the MIC is 6.25 µM.
Taken in the same sequence, the figures for `CN1CCN(NC(=O)CN2C(=O)/C(=C/c3cccnc3)SC2=S)CC1` were 4 and > 50 µM (inactive).
As for `O=C(O)CN1C(=O)/C(=C/c2c(C(F)(F)F)ccc(Cl)c2Cl)SC1=S`, in test [1], the fold potentiation came to 16. Also, the MIC in test [2] is 6.25 µM.
Taken in the same sequence, the figures for `O=C(O)CN1C(=O)/C(=C/c2ccccc2Br)SC1=S` were 2 and > 50 µM (inactive).
On the same counts, the results for `O=C(O)CN1C(=O)/C(=C/c2c(Cl)ccc(C(F)(F)F)c2Cl)SC1=S` are 8 and 6.25 µM.
Taken in the same sequence, the figures for `O=C(O)CN1C(=O)/C(=C/c2c(F)cccc2C(F)(F)F)SC1=S` were 2 and > 25 µM (inactive).
Take `O=C(CN1C(=O)/C(=C/c2c(Cl)ccc(Cl)c2Cl)SC1=S)N1CCN(c2ccccc2Cl)CC1`: the MIC in test [2] was > 50 µM (inactive).
Take `CC(C)(C)OC(=O)N1CCN(C(=O)CN2C(=O)/C(=C/c3c(Cl)ccc(Cl)c3Cl)SC2=S)CC1`: the fold potentiation in test [1] worked out at 16. Also, the MIC in test [2] was 6.25 µM.
Taken in the same sequence, the figures for `O=C(O)CN1C(=O)/C(=C/c2c(Cl)ccc(Cl)c2Cl)SC1=S` were 16 and 6.25 µM.
On to `CN1CCN(NC(=O)CN2C(=O)/C(=C/c3ccccc3Br)SC2=S)CC1`, for which the fold potentiation in test [1] was 4. The MIC in test [2] was > 50 µM (inactive).
As to `CN1CCN(NC(=O)CN2C(=O)/C(=C/c3c(F)c(F)c(F)c(F)c3F)SC2=S)CC1`, the fold potentiation in test [1] was 2. Further, the MIC in test [2] was > 50 µM (inactive).
Turning to `O=C(CN1C(=O)/C(=C/c2c(Cl)cccc2Cl)SC1=S)Nc1cccnc1`, the fold potentiation in test [1] was found to be 16. For the same compound, the MIC in test [2] is 6.25 µM.
On the same counts, the results for `O=C(O)CN1C(=O)/C(=C/c2ccc([N+](=O)[O-])cc2)SC1=S` are 2 and > 50 µM (inactive).

Values taken from PubChem BioAssay AID624096 (The Scripps Research Institute Molecular Screening Center, 2012).
